From ChEMBL document CHEMBL1135143, “Discovery and evaluation of N-(triazin-1,3,5-yl) phenylalanine derivatives as VLA-4 integrin antagonists” (Bioorg Med Chem Lett, 2002)

What was measured:
[1] = biological target: T1, Integrin alpha-4/beta-1 (Homo sapiens, UniProt P05556+P13612); experiment: Inhibition of VLA-4 expressed in Jurkat cell line, in a cell-based adhesion assay.
In short: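 VLA-4-expressing Jurkat cells incubated 30 min at 37 °C with test compound on plates carrying human two-domain VCAM-1-Fc captured by anti-human Fc; after washing, adherent cells stained with Rose Bengal.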

[2] = biological target: T1, Integrin alpha-4/beta-1; experiment: Inhibition of VLA-4 from HL60 lysate in a protein-based ligand binding assay.
In short: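 Compounds titrated into two-domain VCAM-Fc-Ig solution, then added to VLA-4-coated wells; TBS, 1% BSA, 1 mM MnCl2, 0.1% Tween, 2 h room temperature. After washing, bound VCAM detected with peroxidase-coupled anti-human Fc.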

[3] = Compound was evaluated for rate of clearance by using IPRL (Isolated Perfused Rat Liver); assay type: ADME

T1 sequence (P05556 whole entry): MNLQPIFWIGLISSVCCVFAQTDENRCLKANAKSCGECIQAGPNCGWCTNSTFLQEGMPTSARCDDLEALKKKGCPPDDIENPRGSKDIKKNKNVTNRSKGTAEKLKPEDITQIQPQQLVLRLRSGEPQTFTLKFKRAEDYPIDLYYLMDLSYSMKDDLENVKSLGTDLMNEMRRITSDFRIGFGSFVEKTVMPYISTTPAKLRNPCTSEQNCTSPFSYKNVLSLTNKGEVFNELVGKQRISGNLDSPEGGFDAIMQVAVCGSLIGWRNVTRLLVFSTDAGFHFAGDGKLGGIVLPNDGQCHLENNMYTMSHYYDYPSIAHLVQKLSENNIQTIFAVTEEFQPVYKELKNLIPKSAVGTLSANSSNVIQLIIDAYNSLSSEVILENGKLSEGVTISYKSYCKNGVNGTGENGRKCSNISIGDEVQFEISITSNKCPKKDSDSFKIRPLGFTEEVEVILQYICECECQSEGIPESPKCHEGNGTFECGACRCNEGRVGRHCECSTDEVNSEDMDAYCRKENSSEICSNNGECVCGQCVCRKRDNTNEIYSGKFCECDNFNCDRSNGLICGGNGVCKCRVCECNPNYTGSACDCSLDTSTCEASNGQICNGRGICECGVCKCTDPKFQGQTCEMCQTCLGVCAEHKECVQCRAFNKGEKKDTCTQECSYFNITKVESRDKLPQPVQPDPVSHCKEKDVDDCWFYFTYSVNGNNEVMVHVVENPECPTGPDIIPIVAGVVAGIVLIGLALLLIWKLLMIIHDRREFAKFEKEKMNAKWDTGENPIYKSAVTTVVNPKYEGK
T1 sequence (P13612 whole entry): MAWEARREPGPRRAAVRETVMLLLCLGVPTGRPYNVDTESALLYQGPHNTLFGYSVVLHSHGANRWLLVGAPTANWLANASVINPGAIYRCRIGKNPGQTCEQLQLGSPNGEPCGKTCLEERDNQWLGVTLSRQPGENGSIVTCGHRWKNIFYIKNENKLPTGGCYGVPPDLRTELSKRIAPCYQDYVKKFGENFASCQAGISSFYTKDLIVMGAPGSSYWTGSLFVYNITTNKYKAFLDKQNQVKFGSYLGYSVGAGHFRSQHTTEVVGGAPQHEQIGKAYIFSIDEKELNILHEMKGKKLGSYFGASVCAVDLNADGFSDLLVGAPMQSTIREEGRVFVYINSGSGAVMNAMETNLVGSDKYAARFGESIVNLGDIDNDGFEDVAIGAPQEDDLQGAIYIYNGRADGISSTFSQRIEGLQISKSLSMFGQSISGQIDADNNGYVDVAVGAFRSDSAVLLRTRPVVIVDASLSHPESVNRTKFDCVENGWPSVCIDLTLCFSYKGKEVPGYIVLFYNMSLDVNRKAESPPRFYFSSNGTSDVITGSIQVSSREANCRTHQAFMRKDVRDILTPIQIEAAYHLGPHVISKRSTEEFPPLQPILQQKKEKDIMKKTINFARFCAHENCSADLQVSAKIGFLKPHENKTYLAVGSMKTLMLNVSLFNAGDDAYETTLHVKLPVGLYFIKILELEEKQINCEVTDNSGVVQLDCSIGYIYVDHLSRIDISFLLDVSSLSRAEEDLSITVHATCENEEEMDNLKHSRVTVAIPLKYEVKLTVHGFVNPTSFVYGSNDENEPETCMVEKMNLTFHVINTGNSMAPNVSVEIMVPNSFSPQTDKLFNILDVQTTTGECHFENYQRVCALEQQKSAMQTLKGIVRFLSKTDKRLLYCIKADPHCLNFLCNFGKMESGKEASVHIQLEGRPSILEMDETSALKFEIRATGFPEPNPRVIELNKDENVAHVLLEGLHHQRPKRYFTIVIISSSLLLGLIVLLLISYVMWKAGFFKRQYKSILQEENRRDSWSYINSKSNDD

IC50 [1] | IC50 [2] | k el [3] | SMILES
0.51 µM | 0.014 µM | – | COc1nc(N[C@@H](Cc2ccc(NC(=O)c3c(Cl)cncc3Cl)cc2)C(=O)O)nc(N2CCOCC2)n1
0.24 µM | 0.006 µM | 0.000583 s⁻¹ | COc1nc(N[C@@H](Cc2ccc(NC(=O)c3c(Cl)cncc3Cl)cc2)C(=O)O)nc(N2CCC(C(=O)O)CC2)n1
– | 5.5 µM | – | COc1nc(N[C@@H](Cc2ccc(N(C)C(=O)c3c(Cl)cncc3Cl)cc2)C(=O)O)nc(OC)n1
4 µM | 0.03 µM | 0.000194 s⁻¹ | COc1nc(N[C@@H](Cc2ccc(NC(=O)c3c(Cl)cccc3Cl)cc2)C(=O)O)nc(OC)n1
– | 1.5 µM | 0.000611 s⁻¹ | COc1nc(N[C@@H](Cc2ccc(OCc3c(Cl)cccc3Cl)cc2)C(=O)O)nc(OC)n1
0.59 µM | 0.016 µM | 0.000306 s⁻¹ | COc1nc(N[C@@H](Cc2ccc(NC(=O)c3c(Cl)cncc3Cl)cc2)C(=O)O)nc(N(C)C)n1
– | – | 0.000278 s⁻¹ | O=C(Nc1ccc(C[C@H](Nc2ccc([N+](=O)[O-])cn2)C(=O)O)cc1)c1c(Cl)cncc1Cl
0.74 µM | 0.05 µM | 5.56e-05 s⁻¹ | CCCOc1nc(N[C@@H](Cc2ccc(NC(=O)c3c(Cl)cncc3Cl)cc2)C(=O)O)nc(OCCC)n1
1 µM | 0.025 µM | 0.000583 s⁻¹ | COc1nc(N[C@@H](Cc2ccc(NC(=O)c3c(Cl)cncc3Cl)cc2)C(=O)O)nc(N2CCNCC2)n1
0.32 µM | 0.03 µM | 0.000167 s⁻¹ | COc1nc(N[C@@H](Cc2ccc(NC(=O)c3c(Cl)cncc3Cl)cc2)C(=O)O)nc(Oc2ccccc2)n1
4.6 µM | 0.05 µM | 0.000167 s⁻¹ | COc1nc(N[C@@H](Cc2ccc(NC(=O)c3c(F)cccc3C(F)(F)F)cc2)C(=O)O)nc(OC)n1
0.3 µM | 0.045 µM | 0.000639 s⁻¹ | CCCOc1nc(N[C@@H](Cc2ccc(NC(=O)c3c(Cl)cncc3Cl)cc2)C(=O)O)nc(OC)n1
0.0005 µM | 0.0006 µM | 0.00103 s⁻¹ | CC(=O)N1CSC[C@@H]1C(=O)N[C@@H](Cc1ccc(NC(=O)c2c(Cl)cncc2Cl)cc1)C(=O)O
0.0005 µM | 0.0009 µM | 0.00108 s⁻¹ | O=C(Nc1ccc(C[C@H](NC(=O)c2c(Cl)cncc2Cl)C(=O)O)cc1)c1c(Cl)cncc1Cl
0.74 µM | 0.025 µM | 0.000667 s⁻¹ | CCCNc1nc(N[C@@H](Cc2ccc(NC(=O)c3c(Cl)cncc3Cl)cc2)C(=O)O)nc(OC)n1
1.62 µM | 0.07 µM | – | CCN(CC)c1nc(N[C@@H](Cc2ccc(NC(=O)c3c(Cl)cncc3Cl)cc2)C(=O)O)nc(OC)n1
0.9 µM | 0.008 µM | 0.000306 s⁻¹ | COc1nc(N[C@@H](Cc2ccc(NC(=O)c3c(Cl)cncc3Cl)cc2)C(=O)O)nc(OC)n1
0.32 µM | 0.007 µM | 0.0005 s⁻¹ | COc1nc(NCCO)nc(N[C@@H](Cc2ccc(NC(=O)c3c(Cl)cncc3Cl)cc2)C(=O)O)n1
– | – | 0.000583 s⁻¹ | O=C(Nc1ccc(C[C@H](Nc2cc(Cl)ncn2)C(=O)O)cc1)c1c(Cl)cncc1Cl
